Source: article PMC4984525 (Cancer, 2011)
Entries after “also recorded” stand apart in the source; their conditions may differ.

Assays:
[1] = Plasma pharmacokinetics of ARRY-520; type: in vivo, human; conditions: human, plasma, intravenous
tumor cell = conditions: background statement; cited from earlier work
[2] = test system: Peripheral blood mononuclear cells (PBMCs); experiment: Pharmacodynamics: spindle morphology by confocal imaging; type: cell-based, human
HCT-116 = HCT-116 subcutaneous xenograft, mouse; cited from earlier work
HCT15 = HCT15 subcutaneous xenograft, mouse; cited from earlier work
[3] = test system: relapsed or refractory AML or high-grade myelodysplastic syndromes; experiment: Clinical efficacy; type: in vivo, human
Procedure, shortened: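 Open-label, multicentre dose escalation in patients ≥17 y (ECOG 0–2). Test compound given IV over 1 h, on Day 1 (from 2.5 mg/m2) or on Days 1, 3 and 5 (from 0.8 mg/m2/day). Escalation steps were 50%, then 30%. Complete and partial remissions were scored during induction and later cycles; MDS used modified IWG criteria. Hydroxyurea was allowed during days 1–14.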

SMILES: CON(C)C(=O)N1N=C(c2cc(F)ccc2F)S[C@@]1(CCCN)c1ccccc1 [ARRY-520]
- Cmax ([1]; 1.8 mg/m^2, Cmax, Schedule 2, Cycle 1 Day 5, 1.8 mg/m^2 (N=2), geometric mean): 53.6 ng/mL
- MRT ([1]; 1.8 mg/m^2, MRT, Schedule 2, Cycle 1 Day 5, 1.8 mg/m^2 (N=2), median (min-max)): 114 h
- Tmax ([1]; 1.8 mg/m^2, Tmax, Schedule 2, Cycle 1 Day 1, 1.8 mg/m^2 (N=2), median (min-max)): 1 h
- Tmax ([1]; 1.8 mg/m^2, Tmax, Schedule 2, Cycle 1 Day 5, 1.8 mg/m^2 (N=2), median (min-max)): 1 h
- Vd ([1]; 1.8 mg/m^2, Vss, Schedule 2, Cycle 1 Day 1, 1.8 mg/m^2 (N=2), mean): 306 L
- Vd ([1]; 1.8 mg/m^2, Vss, Schedule 2, Cycle 1 Day 5, 1.8 mg/m^2 (N=2), mean): 127 L
- half-life ([1]; 1.8 mg/m^2, t1/2, Schedule 2, Cycle 1 Day 1, 1.8 mg/m^2 (N=2), median (min-max)): 27.1 h
- half-life ([1]; 1.8 mg/m^2, t1/2, Schedule 2, Cycle 1 Day 5, 1.8 mg/m^2 (N=2), median (min-max)): 80 h
- AUC(0-inf) ([1]; 2.5 mg/m^2): 1650 ng·h/mL
- clearance ([1]; 2.5 mg/m^2, CL, Schedule 1, Cycle 1 Day 1, 2.5 mg/m^2 (N=3), geometric mean (geometric %CV)): 44.8 mL/min
- Cmax ([1]; 2.5 mg/m^2, Cmax, Schedule 1, Cycle 1 Day 1, 2.5 mg/m^2 (N=3), geometric mean (geometric %CV)): 132 ng/mL
- MRT ([1]; 2.5 mg/m^2, MRT, Schedule 1, Cycle 1 Day 1, 2.5 mg/m^2 (N=3), median (min-max)): 92.7 h
- Tmax ([1]; 2.5 mg/m^2, Tmax, Schedule 1, Cycle 1 Day 1, 2.5 mg/m^2 (N=3), median (min-max)): 2 h
- Vd ([1]; 2.5 mg/m^2, Vss, Schedule 1, Cycle 1 Day 1, 2.5 mg/m^2 (N=3), mean (%CV)): 405 L
- half-life ([1]; 2.5 mg/m^2, t1/2, Schedule 1, Cycle 1 Day 1, 2.5 mg/m^2 (N=3), median (min-max)): 97.2 h
- AUC(0-t) ([1]; 3.6 mg/m^2, AUC0–24, Schedule 2, Cycle 1 Day 1, 3.6 mg/m^2 (N=1), geometric mean): 345 ng·h/mL
- AUC(0-t) ([1]; 3.6 mg/m^2, AUC0–24, Schedule 2, Cycle 1 Day 5, 3.6 mg/m^2 (N=1), geometric mean): 733 ng·h/mL
- clearance ([1]; 3.6 mg/m^2, CL, Schedule 2, Cycle 1 Day 1, 3.6 mg/m^2 (N=1), geometric mean): 187 mL/min
- clearance ([1]; 3.6 mg/m^2, CL, Schedule 2, Cycle 1 Day 5, 3.6 mg/m^2 (N=1), geometric mean): 22.2 mL/min
- Cmax ([1]; 3.6 mg/m^2, Cmax, Schedule 2, Cycle 1 Day 1, 3.6 mg/m^2 (N=1), geometric mean): 73.9 ng/mL
- Cmax ([1]; 3.6 mg/m^2, Cmax, Schedule 2, Cycle 1 Day 5, 3.6 mg/m^2 (N=1), geometric mean): 199 ng/mL
- MRT ([1]; 3.6 mg/m^2, MRT, Schedule 2, Cycle 1 Day 5, 3.6 mg/m^2 (N=1), median (min-max)): 152 h
- Tmax ([1]; 3.6 mg/m^2, Tmax, Schedule 2, Cycle 1 Day 1, 3.6 mg/m^2 (N=1), median (min-max)): 1 h
- Tmax ([1]; 3.6 mg/m^2, Tmax, Schedule 2, Cycle 1 Day 5, 3.6 mg/m^2 (N=1), median (min-max)): 1.08 h
- Vd ([1]; 3.6 mg/m^2, Vss, Schedule 2, Cycle 1 Day 1, 3.6 mg/m^2 (N=1), mean): 278 L
- Vd ([1]; 3.6 mg/m^2, Vss, Schedule 2, Cycle 1 Day 5, 3.6 mg/m^2 (N=1), mean): 202 L
- half-life ([1]; 3.6 mg/m^2, t1/2, Schedule 2, Cycle 1 Day 1, 3.6 mg/m^2 (N=1), median (min-max)): 18.7 h
- half-life ([1]; 3.6 mg/m^2, t1/2, Schedule 2, Cycle 1 Day 5, 3.6 mg/m^2 (N=1), median (min-max)): 108 h
- AUC(0-inf) ([1]; 3.75 mg/m^2): 1480 ng·h/mL
- clearance ([1]; 3.75 mg/m^2, CL, Schedule 1, Cycle 1 Day 1, 3.75 mg/m^2 (N=1), geometric mean): 113 mL/min
- Cmax ([1]; 3.75 mg/m^2, Cmax, Schedule 1, Cycle 1 Day 1, 3.75 mg/m^2 (N=1), geometric mean): 31.1 ng/mL
- MRT ([1]; 3.75 mg/m^2, MRT, Schedule 1, Cycle 1 Day 1, 3.75 mg/m^2 (N=1), median (min-max)): 127 h
- Tmax ([1]; 3.75 mg/m^2, Tmax, Schedule 1, Cycle 1 Day 1, 3.75 mg/m^2 (N=1), median (min-max)): 1 h
- Vd ([1]; 3.75 mg/m^2, Vss, Schedule 1, Cycle 1 Day 1, 3.75 mg/m^2 (N=1), mean): 857 L
- half-life ([1]; 3.75 mg/m^2, t1/2, Schedule 1, Cycle 1 Day 1, 3.75 mg/m^2 (N=1), median (min-max)): 100 h
- AUC(0-inf) ([1]; 4.5 mg/m^2): 3000 ng·h/mL
- clearance ([1]; 4.5 mg/m^2, CL, Schedule 1, Cycle 1 Day 1, 4.5 mg/m^2 (N=4), geometric mean (geometric %CV)): 49.2 mL/min
- Cmax ([1]; 4.5 mg/m^2, Cmax, Schedule 1, Cycle 1 Day 1, 4.5 mg/m^2 (N=4), geometric mean (geometric %CV)): 53.4 ng/mL
- MRT ([1]; 4.5 mg/m^2, MRT, Schedule 1, Cycle 1 Day 1, 4.5 mg/m^2 (N=4), median (min-max)): 142 h
- Tmax ([1]; 4.5 mg/m^2, Tmax, Schedule 1, Cycle 1 Day 1, 4.5 mg/m^2 (N=4), median (min-max)): 1.01 h
- Vd ([1]; 4.5 mg/m^2, Vss, Schedule 1, Cycle 1 Day 1, 4.5 mg/m^2 (N=4), mean (%CV)): 340 L
- half-life ([1]; 4.5 mg/m^2, t1/2, Schedule 1, Cycle 1 Day 1, 4.5 mg/m^2 (N=4), median (min-max)): 100 h
- AUC(0-inf) ([1]; 5.6 mg/m^2): 2520 ng·h/mL
- clearance ([1]; 5.6 mg/m^2, CL, Schedule 1, Cycle 1 Day 1, 5.6 mg/m^2 (N=2), geometric mean): 71.7 mL/min
- Cmax ([1]; 5.6 mg/m^2, Cmax, Schedule 1, Cycle 1 Day 1, 5.6 mg/m^2 (N=2), geometric mean): 49.6 ng/mL
- MRT ([1]; 5.6 mg/m^2, MRT, Schedule 1, Cycle 1 Day 1, 5.6 mg/m^2 (N=2), median (min-max)): 131 h
- Tmax ([1]; 5.6 mg/m^2, Tmax, Schedule 1, Cycle 1 Day 1, 5.6 mg/m^2 (N=2), median (min-max)): 0.959 h
- Vd ([1]; 5.6 mg/m^2, Vss, Schedule 1, Cycle 1 Day 1, 5.6 mg/m^2 (N=2), mean): 515 L
- half-life ([1]; 5.6 mg/m^2, t1/2, Schedule 1, Cycle 1 Day 1, 5.6 mg/m^2 (N=2), median (min-max)): 92.5 h
- clearance ([1]; CL, Schedule 1, Cycle 1 Day 1, Schedule Total (N=10), geometric mean (geometric %CV)): 56 mL/min
- clearance ([1]; CL, Schedule 2, Cycle 1 Day 1, Schedule Total (N=18), geometric mean (geometric %CV)): 119 mL/min
- clearance ([1]; CL, Schedule 2, Cycle 1 Day 5, Schedule Total (N=18), geometric mean (geometric %CV)): 19.8 mL/min
- clearance ([1]; CL, range across cohorts, Schedule 1, Cycle 1): 44.8 to 113 mL/min
- MRT ([1]; MRT, Schedule 1, Cycle 1 Day 1, Schedule Total (N=10), median (min-max)): 127 h
- Tmax ([1]; Tmax, Schedule 1, Cycle 1 Day 1, Schedule Total (N=10), median (min-max)): 1 h
- Tmax ([1]; Tmax, Schedule 2, Cycle 1 Day 1, Schedule Total (N=18), median (min-max)): 1 h
- Tmax ([1]; Tmax, Schedule 2, Cycle 1 Day 5, Schedule Total (N=18), median (min-max)): 1 h
- Vd ([1]; Vss, Schedule 1, Cycle 1 Day 1, Schedule Total (N=10), mean (%CV)): 446 L
- Vd ([1]; Vss, Schedule 2, Cycle 1 Day 1, Schedule Total (N=18), mean (%CV)): 306 L
- Vd ([1]; Vss, Schedule 2, Cycle 1 Day 5, Schedule Total (N=18), mean (%CV)): 191 L
- clearance ([1]; clearance, plasma PK, abstract summary): ~50 mL/min
- clearance ([1]; geometric mean CL, Schedule 1, Cycle 2, all patients, N=4): 50.3 mL/min
- MRT ([1]; median MRT, Schedule 1): 127 h
- half-life ([1]; median terminal t1/2, plasma PK, summary): > 90 h
- half-life ([1]; t1/2, Schedule 1, Cycle 1 Day 1, Schedule Total (N=10), median (min-max)): 98.6 h
- half-life ([1]; t1/2, Schedule 2, Cycle 1 Day 1, Schedule Total (N=18), median (min-max)): 26.1 h
- concentrations inducing mitotic arrest and tumor cell death (tumor cell): sub-nanomolar
- Aberrant spindles (with misaligned DNA) in PBMCs ([2]; Cycle 1, Day 5, patients dosed at 1.2 mg/m^2/day (after 3 doses)): observed in some PBMCs; also recorded: Aberrant spindles are observed; also recorded: abnormal spindles were observed
- Monopolar spindles in blood mononuclear cells ([2]; DAPI nucleic acid stain and anti-tubulin antibodies): Monopolar spindles were observed
- anti-cancer efficacy (HCT-116): demonstrated anti-cancer efficacy
- anti-cancer efficacy (HCT15): demonstrated anti-cancer efficacy
- partial response, % ([3]; 34 patients with efficacy data): 3%
- partial response, patients n ([3]; 34 patients with efficacy data): 1
- complete remissions ([3]; heavily pretreated relapsed/refractory AML or MDS): did not observe complete remissions
